Source: ChEMBL document CHEMBL4011626, “Structure-Based Optimization of Pyridoxal 5'-Phosphate-Dependent Transaminase Enzyme (BioA) Inhibitors that Target Biotin Biosynthesis in Mycobacterium tuberculosis” (J Med Chem, 2017)

How the values were obtained:
[1] = test system: Mycobacterium tuberculosis; test: Inhibition of Bio-A overexpressed in Mycobacterium tuberculosis in presence of anhydrotetracycline after 9 days
In short: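 BioA-overexpressing or BioA-underexpressing Mtb strains were pregrown in Sauton's with 1 μM biotin, washed twice, and seeded at OD580 0.03 in biotin-free medium with 200 ng/mL anhydrotetracycline to set BioA expression. Compounds were tested at 0.2–50 μM final at 37 °C. OD580 was read after 9 days. MIC is the concentration giving 50% inhibition. Triplicate, two biological replicates.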

[2] = Binding affinity to N-terminally His-tagged Mycobacterium tuberculosis BioA overexpressed in Escherichia coli by ITC method
In short: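 BioA loaded with PLP by adding 1 mM PLP after size exclusion, then buffer-exchanged into 25 mM HEPES pH 7.5, 50 mM NaCl. Titrated at 25 °C: 10 μM BioA, ligand 100 μM with DMSO matched, 2 μL injections 150 s apart, 750 rpm. First injection discarded; dilution heats corrected; curve fit gives KA, KD = 1/KA. Triplicate, mean ± standard error.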

SMILES: O=C(c1cccc(Cl)c1)N1CCN(c2ccc(-c3ccno3)cc2)CC1
- MIC50 [1]: 38.9 µM

SMILES: CC(=O)c1ccc(N2CCN(C(=O)CC(C)C)CC2)cc1
- MIC50 [1]: > 50 µM

SMILES: O=C1CCc2cc(N3CCN(C(=O)c4cccc(Cl)c4)CC3)ccc21
- MIC50 [1]: 8.1 µM
- Kd [2]: 132 nM

SMILES: CCCCCC(=O)N1CCN(c2ccc(C(C)=O)cc2)CC1
- MIC50 [1]: 47.6 µM

SMILES: CCCC(=O)N1CCN(c2ccc(C(C)=O)cc2)CC1
- MIC50 [1]: > 50 µM

SMILES: Cc1noc(-c2ccc(N3CCN(C(=O)c4cccc(Cl)c4)CC3)cc2)n1
- MIC50 [1]: > 50 µM

SMILES: CN1Cc2cc(N3CCN(C(=O)c4cccc(Cl)c4)CC3)ccc2C1=O
- MIC50 [1]: > 50 µM
- Kd [2]: 866 nM

SMILES: CCC(=O)N1CCN(c2ccc(C(C)=O)cc2)CC1
- MIC50 [1]: > 50 µM

SMILES: CC(=O)c1ccc(N2CCN(C(=O)c3ccc4c(c3)OCCO4)CC2)cc1
- MIC50 [1]: > 50 µM

SMILES: CC(=O)c1ccc(N2CCN(C(=O)c3cccc(Cl)c3)CC2)s1
- MIC50 [1]: 7.6 µM
- Kd [2]: 322 nM

SMILES: COc1cc(Cl)cc(C(=O)N2CCN(c3ccc(C(C)=O)cc3)CC2)c1
- MIC50 [1]: > 50 µM

SMILES: N#Cc1ccc(N2CCN(C(=O)c3cccc(Cl)c3)CC2)cc1
- MIC50 [1]: 45.9 µM

SMILES: CC(=O)c1cccc(N2CCN(C(=O)c3cccc(Cl)c3)CC2)c1
- MIC50 [1]: > 50 µM

SMILES: Cn1nnnc1-c1ccc(N2CCN(C(=O)c3cccc(Cl)c3)CC2)cc1
- MIC50 [1]: > 50 µM

SMILES: CC(=O)c1ccc(N2CCN(C(=O)c3cc(Cl)cc(Cl)c3)CC2)cc1
- MIC50 [1]: > 50 µM

SMILES: O=C1OCc2cc(N3CCN(C(=O)c4cccc(Cl)c4)CC3)ccc21
- MIC50 [1]: > 50 µM
- Kd [2]: 685 nM

SMILES: COC(=O)c1ccc(N2CCN(C(=O)c3cccc(Cl)c3)CC2)cc1
- MIC50 [1]: > 50 µM

SMILES: C/C(=N\O)c1ccc(N2CCN(C(=O)c3cccc(Cl)c3)CC2)cc1
- MIC50 [1]: > 50 µM

SMILES: O=C(c1cccc(Cl)c1)N1CCN(c2ccc([N+](=O)[O-])cc2)CC1
- MIC50 [1]: 20.9 µM

SMILES: CC(=O)c1ccc(N2CCN(C(=O)c3ccc(Cl)c(Cl)c3)CC2)cc1
- MIC50 [1]: 17.7 µM

SMILES: CC(=O)c1ccc(N2CCN(C(=O)c3ccc4c(c3)OCO4)CC2)cc1
- MIC50 [1]: 31.1 µM
- MIC90 [1]: > 50 µM
- Kd [2]: 108 nM

SMILES: CC(=O)c1ccc(N2CCN(C(=O)c3cnn(C)c3)CC2)cc1
- MIC50 [1]: > 50 µM

SMILES: CC(=O)c1ccc(N2CCN(C(=O)c3ccc4c(c3)OCCCO4)CC2)cc1
- MIC50 [1]: > 50 µM

SMILES: O=C(c1cccc(Cl)c1)N1CCN(c2ccc(-c3ccccn3)cc2)CC1
- MIC50 [1]: > 50 µM

SMILES: COc1ccc(-c2ccc(N3CCN(C(=O)c4cccc(Cl)c4)CC3)cc2)nc1
- MIC50 [1]: > 50 µM

SMILES: CC(=O)c1ccc(N2CCN(C(=O)c3cccc(Cl)c3)CC2)cc1
- MIC50 [1]: 7.5 µM
- Kd [2]: 157 nM

SMILES: CC(=O)c1ccc(N2CCN(C(=O)c3cscn3)CC2)cc1
- MIC50 [1]: > 50 µM

SMILES: CC(=O)c1ccc(-c2cn(Cc3cccc(Cl)c3)nn2)s1
- MIC50 [1]: > 50 µM

SMILES: O=C(c1cccc(Cl)c1)N1CCN(c2ccc3c(c2)COC3)CC1
- MIC50 [1]: > 50 µM

SMILES: CC(=O)c1ccc(N2CCN(C(=O)c3cccnc3)CC2)cc1
- MIC50 [1]: > 50 µM

SMILES: CC(=O)c1ccc(N2CCC(C(=O)c3cccc(Cl)c3)CC2)cc1
- MIC50 [1]: 9.2 µM

SMILES: CC(=O)c1ccc(N2CCN(C(=O)c3cncc(Cl)c3)CC2)cc1
- MIC50 [1]: > 50 µM

SMILES: CC(=O)c1ccc(-c2cn(Cc3cccc(Cl)c3)nn2)cc1
- MIC50 [1]: > 50 µM

SMILES: CC(=O)c1ccc(N2CCC(C(=O)c3ccc4c(c3)OCO4)CC2)cc1
- MIC50 [1]: > 50 µM

SMILES: O=C1CCc2cc(N3CCN(C(=O)c4ccc5c(c4)OCO5)CC3)ccc21
- MIC50 [1]: 2.8 µM
- Kd [2]: 74 nM
